Source: article PMC5175369 (Nucleic Acids Research, 2016)
“And” between values parts separate entries of the source, which are not always exact repeats. Equal entries are not always repeated. Marks after values point to notes of the source that are not given here.

Columns and labels:
S. pombe Dcp1/2 complex = experiment: Decapping assay of short capped transcripts with SpDcp1/2; type: biochemical, Schizosaccharomyces pombe; conditions: 34 nt RNA capped with the analog, SpDcp1/2 complex, 30°C
Outline: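 Short 34-nt capped RNAs were transcribed with […] from EcoRI-linearized pSP-luc+. NTPs were 0.1 mM final and cap dinucleotide 0.5 mM final, for 45 min at 37°C, then DNase-treated and column-purified. 20 ng RNA was digested with 50 or 200 nM S. pombe Dcp1/2 in 10 mM Hepes pH 7.5, 100 mM KOAc, 2 mM Mg(OAc)2, 2 mM DTT at 30°C. No-enzyme controls were run. Products were separated on 15% PAGE/7 M urea with SYBR Gold. Decapping % is upper-band loss over upper plus lower bands, mean ± SD of two experiments.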

[1] = system: rabbit reticulocyte lysates (RRLs); experiment: Translation efficiency of capped luciferase mRNA in RRL; type: biochemical; conditions: for relative cap-dependent translation efficiency: ApppG-capped mRNA translation subtracted before normalization to m^7GpppG; for relative translation efficiency: luciferase mRNA capped with the analog, normalized to m^7GpppG-capped mRNA
Outline: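 Capped, polyadenylated luciferase mRNAs were made with SP6 polymerase from a PCR template, then DNase-treated and purified. Flexi RRL (40% lysate, 0.01 mM amino acids, 1 mM Mg acetate, 190 mM K acetate) was preincubated 60 min at 30°C, then translated 60 min at 30°C with four mRNA concentrations. Luminescence versus mRNA was linearly fitted and normalized to m7GpppG-capped mRNA, optionally after subtracting ApppG-capped mRNA. Means are from 2–3 repeats of each of two mRNA syntheses.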

mouse eIF4E = conditions: 20°C, cited from earlier work; for ΔG°: Gibbs free energy of binding; for KAS (cap–eIF4E): equilibrium association constant, mouse eIF4E
mammalian cells = conditions: mRNA capped with the analog; cited from earlier work

| Compound | relative cap-dependent translation efficiency [1] | relative translation efficiency [1] | Decapping % 5 min (S. pombe Dcp1/2 complex) [%] | Decapping % 15 min (S. pombe Dcp1/2 complex) [%] | Decapping % 30 min (S. pombe Dcp1/2 complex) [%] | ΔG° (mouse eIF4E) | KAS (cap–eIF4E) (mouse eIF4E) | mRNA half-life (mammalian cells) [h] |
| --- | --- | --- | --- | --- | --- | --- | --- | --- |
| CO[C@@H]1[C@H](O)[C@@H](COP(=O)([O-])OP(O)(=S)OP(=O)(O)OC[C@H]2O[C@@H](n3cnc4c(=O)[nH]c(N)nc43)[C@H](O)[C@@H]2O)O[C@H]1[n+]1cn(C)c2c(=O)[nH]c(N)nc21 (single isomer, unassigned) [m2^7,2′-OGppSpG D1, m2^7,2′-OGppSpG] | 2.27 ± 0.10 | 2.07 ± 0.18 | 47.5 ± 9.0 | 56.1 ± 11.5 | 60.9 ± 12.1 | −10.23 ± 0.02^a kcal·mol^−1 | 43.1 ± 1.4 μM^−1 and 43.1 ± 1.4^a μM^−1 | 3.08 ± 0.333 |
| CO[C@@H]1[C@H](O)[C@@H](COP(=O)([O-])OP(O)(=S)OP(=O)(O)OC[C@H]2O[C@@H](n3cnc4c(=O)[nH]c(N)nc43)[C@H](O)[C@@H]2O)O[C@H]1[n+]1cn(C)c2c(=O)[nH]c(N)nc21 (single isomer, unassigned) [m2^7,2′-OGppSpG D2, m2^7,2′-OGppSpG] | 2.83 ± 0.26 | 2.54 ± 0.66 | 47.3 ± 10.6 | 51.4 ± 15.6 | 57.4 ± 10.7 | −9.77 ± 0.07^a kcal·mol^−1 | 19.3 ± 2.2^a μM^−1 | 4.28 ± 0.067 |
| Nc1nc2c(ncn2[C@@H]2O[C@H](COP(=O)(O)OP(=O)(O)OP(=O)(O)OC[C@H]3O[C@@H](n4cnc5c(N)ncnc54)[C@H](O)[C@@H]3O)[C@@H](O)[C@H]2O)c(=O)[nH]1 [ApppG] | 0.00 | 0.16 ± 0.04 | – | – | – | – | – | – |
| C[n+]1cn(C2OC(COP(=O)(O)OP(=O)(O)OP(=O)(O)OP(=O)(O)OP(=O)(O)OCC3OC(n4cnc5c(=O)[nH]c(N)nc54)C(O)C3O)C(O)C2O)c2nc(N)[nH]c(=O)c21 (stereo not drawn) [m^7Gp5G] | – | – | – | – | – | −11.71 ± 0.06^b kcal·mol^−1 | 543 ± 55^b μM^−1 | – |
| m2^7,2′-OGpppSpG [m2^7,2′-OGpppSpG D1D2] | – | – | 72.7 ± 1.9 | 78.3 ± 1.0 | 79.5 ± 3.5 | −10.99 ± 0.01^c kcal·mol^−1 | 158 ± 2^c μM^−1 | – |

Now from value to compound, other results behind:

| relative cap-dependent translation efficiency [1] | relative translation efficiency [1] | Compound | Decapping % 5 min (S. pombe Dcp1/2 complex) [%] | Decapping % 15 min (S. pombe Dcp1/2 complex) [%] | Decapping % 30 min (S. pombe Dcp1/2 complex) [%] | ΔG° (mouse eIF4E) | KAS (cap–eIF4E) (mouse eIF4E) | mRNA half-life (mammalian cells) [h] |
| --- | --- | --- | --- | --- | --- | --- | --- | --- |
| 2.80 ± 0.83 | 2.51 ± 0.59 | COC1C(O)[C@@H](COP(=O)(O)OP(=O)([S-])OP(=O)(O)OP(=O)(O)OC[C@H]2O[C@@H](n3cnc4c(=O)[nH]c(N)nc43)C(O)C2O)O[C@H]1n1c[n+](C)c2c(O)nc(N)nc21 (mixture of isomers) [m2^7,2′-OGppSppG D1D2, m2^7,2′-OGppSppG] | 57.9 ± 14.6 | 65.6 ± 18.0 | 71.6 ± 17.2 | −11.33 ± 0.02^c kcal·mol^−1 | 282 ± 12^c μM^−1 | – |
| 1.96 ± 0.43 | 1.81 ± 0.32 | CO[C@@H]1[C@H](O)[C@@H](COP(=O)(O)OP(=O)([O-])OP(=O)(O)OC[C@H]2O[C@@H](n3cnc4c(=O)[nH]c(N)nc43)[C@H](O)[C@@H]2O)O[C@H]1n1c[n+](C)c2c(O)nc(N)nc21 [m2^7,2′-OGpppG] | 68.9 ± 0.4 | 78.6 ± 2.4 | 79.7 ± 7.5 | −9.42 ± 0.02^b kcal·mol^−1 | – | 2.58 ± 0.15 |
| 1.94 ± 0.56 | 1.79 ± 0.43 | CO[C@@H]1[C@H](O)[C@@H](COP(=O)(O)OP(=O)([O-])OP(=O)(O)OP(=O)(O)OC[C@H]2O[C@@H](n3cnc4c(=O)[nH]c(N)nc43)[C@H](O)[C@@H]2O)O[C@H]1n1c[n+](C)c2c(O)nc(N)nc21 [m2^7,2′-OGppppG] | 73.4 ± 7.6 | 78.4 ± 9.4 | 82.9 ± 11.3 | −10.73 ± 0.04^b kcal·mol^−1 | 99.8 ± 6.0^b μM^−1 | – |
| 1.99 ± 0.81 | 1.83 ± 0.64 | CO[C@H]1[C@@H](O)[C@H]([n+]2cn(C)c3c(=O)[nH]c(N)nc32)O[C@@H]1COP(=O)([O-])OP(=O)(O)OP(=O)(O)OC[C@H]1O[C@@H](n2cnc3c(=O)[nH]c(N)nc32)[C@H](O)[C@@H]1O [m2^7,3′-OGpppG] | – | – | – | −9.40 ± 0.02^a kcal·mol^−1 | 10.2 ± 0.3^a μM^−1 | – |
| 1 | 1 | Cn1c[n+]([C@@H]2O[C@H](COP(=O)(O)OP(=O)([O-])OP(=O)(O)OC[C@H]3O[C@@H](n4cnc5c(=O)[nH]c(N)nc54)[C@H](O)[C@@H]3O)[C@@H](O)[C@H]2O)c2nc(N)[nH]c(=O)c21 [m^7GpppG] | – | – | – | −9.35 ± 0.03^a kcal·mol^−1 | 9.4 ± 0.4 μM^−1 and 9.4 ± 0.4^a μM^−1 | – |
